Results reported in paper PMC9826503 (Chemmedchem, 2022).
Like-named read-outs stand apart in the source and are kept apart here.

Assays:
[1] = test system: non-tumorigenic breast epithelial cell line MCF12A; experiment: Resazurin cytotoxicity assay, MCF-12A; format: cell-based; details: read-out: MCF-12A IC50 and SD
[2] = test system: MCF-7 hormone responsive breast cancer cell line; experiment: Resazurin cytotoxicity assay, MCF-7; format: cell-based; details: for IC50: read-out: MCF-7 IC50 and SD
[3] = test system: cancer cell lines (HeLa, HCC70, MCF-7); experiment: Resazurin cytotoxicity assay, cancer cell lines as a group; format: cell-based; details: read-out: IC50 values against the cancer cells
Method in brief: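 HeLa, HCC70 and MCF-7 cells seeded at 5000 cells/well and left to attach overnight (37 °C, 9 % CO2). Treated 96 h with test compound (15.63–500.00 μM), 2 % (v/v) DMSO vehicle, or paclitaxel control (0.16–500 nM). Resazurin then added for 2–4 h; fluorescence read at ex 560/em 590 nm. Done in triplicate; IC50 by non-linear regression.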

[4] = test system: HCC70 triple negative breast cancer cell line; experiment: Resazurin cytotoxicity assay, HCC70; format: cell-based; details: for IC50: read-out: HCC70 IC50 and SD
[5] = test system: HeLa cervical cancer cell line; experiment: Resazurin cytotoxicity assay, HeLa; format: cell-based
[6] = biological target: T1, recombinant human topoisomerase I (Homo sapiens, UniProt P11387); experiment: Topoisomerase I inhibition; format: biochemical
T1 sequence (P11387 1-765): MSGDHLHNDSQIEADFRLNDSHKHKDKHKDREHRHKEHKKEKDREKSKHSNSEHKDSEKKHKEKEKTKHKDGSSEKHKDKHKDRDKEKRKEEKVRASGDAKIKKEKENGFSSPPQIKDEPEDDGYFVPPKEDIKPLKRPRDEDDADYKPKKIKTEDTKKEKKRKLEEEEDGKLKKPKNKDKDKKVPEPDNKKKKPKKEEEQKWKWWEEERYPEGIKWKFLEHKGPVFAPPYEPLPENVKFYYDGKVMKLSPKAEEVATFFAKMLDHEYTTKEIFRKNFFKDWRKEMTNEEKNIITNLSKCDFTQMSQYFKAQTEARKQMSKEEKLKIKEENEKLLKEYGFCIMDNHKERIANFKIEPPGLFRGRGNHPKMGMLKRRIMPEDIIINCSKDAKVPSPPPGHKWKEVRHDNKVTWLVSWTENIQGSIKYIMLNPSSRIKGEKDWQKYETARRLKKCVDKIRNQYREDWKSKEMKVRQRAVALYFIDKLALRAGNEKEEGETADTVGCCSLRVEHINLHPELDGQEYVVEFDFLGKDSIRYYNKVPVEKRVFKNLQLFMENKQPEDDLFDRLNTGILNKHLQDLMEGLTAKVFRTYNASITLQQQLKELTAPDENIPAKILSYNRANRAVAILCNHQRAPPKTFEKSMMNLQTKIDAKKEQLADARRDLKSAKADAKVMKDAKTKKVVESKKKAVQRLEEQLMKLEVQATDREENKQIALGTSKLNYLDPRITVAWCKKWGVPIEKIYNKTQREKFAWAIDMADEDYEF

human genomic DNA (gDNA) = experiment: Agarose gel electrophoresis, ethidium bromide displacement from gDNA; format: binding
Method in brief: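 Human genomic DNA (100 ng) was incubated with test compound at 50 or 200 μM for 4 hours at 37 °C, alongside a 2 % (v/v) DMSO control and a cisplatin (200 μM) control. Mixtures with loading dye were run on a 0.8 % (w/v) agarose gel containing ethidium bromide, 45 min at 90 V in 1× TAE (40 mM Tris-acetate, 1 mM EDTA). Bands were imaged, and EtBr staining intensity was compared across lanes.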

calf thymus DNA = experiment: Methylene blue DNA competition assay; format: binding; details: 50 and 200 μM, 100 ng calf thymus DNA, 15 μg/mL methylene blue
Method in brief: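 Each 100 μL reaction held methylene blue (15 μg/mL), calf thymus DNA (100 ng) and test compound (50 or 200 μM) in MilliQ water, with a 0.05 % (v/v) DMSO vehicle control. Mixtures were incubated 10 minutes at room temperature in the dark. An emission scan was then recorded under fixed excitation. Runs were done in triplicate.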

[7] = biological target: T2, bovine serum albumin (BSA) (Bos taurus, UniProt P02769); experiment: BSA fluorescence quenching titration, with and without site markers; format: binding
Method in brief: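 Emission spectra of BSA recorded at 293 K during titration with increasing test compound. Excitation 280 nm, emission 300–500 nm, slits 5 nm. Intensities corrected for inner filter effect using absorbances at the excitation and emission maxima. KSV from Stern-Volmer fit; kq = KSV/τ0, τ0 10−8 s. Site-marker runs: warfarin (site I) or ibuprofen (site II) added equimolar to BSA (each 5 μM) before titration.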

[8] = biological target: T2, bovine serum albumin (BSA); experiment: BSA UV-Vis absorption titration; format: binding; details: 280 nm
Method in brief: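 BSA (~20 μM, PBS pH 7.2; concentration set from ε280 = 43824 M−1 cm−1) titrated with test compound (0–~380 μM; stocks in MeOH). Equal compound volumes added to the sample and reference cells; each mixture incubated 2 min. BSA absorbance at 280 nm fitted to a double-reciprocal plot of 1/(A0−A) vs 1/[compound]. kapp taken as the intercept/slope ratio.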

[9] = Time-dependent stability studies by UV-Vis spectrophotometry; format: physicochemical; details: 10^−5 M, 1 hour intervals for 24 hours
Method in brief: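 Test compound was dissolved at 10−5 M in anhydrous DMSO at room temperature and filtered. UV-Vis spectra were then recorded hourly over 24 hours.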

[10] = (IC50 value in MCF12-A)/(IC50 value in cancer cell line)
[11] = Ibuprofen site marker (site II)
[12] = No Site marker, KSV=kq τ0, τ0 10^−8 s
[13] = 96 hours, non-cancerous control

T2 sequence (P02769 25-607): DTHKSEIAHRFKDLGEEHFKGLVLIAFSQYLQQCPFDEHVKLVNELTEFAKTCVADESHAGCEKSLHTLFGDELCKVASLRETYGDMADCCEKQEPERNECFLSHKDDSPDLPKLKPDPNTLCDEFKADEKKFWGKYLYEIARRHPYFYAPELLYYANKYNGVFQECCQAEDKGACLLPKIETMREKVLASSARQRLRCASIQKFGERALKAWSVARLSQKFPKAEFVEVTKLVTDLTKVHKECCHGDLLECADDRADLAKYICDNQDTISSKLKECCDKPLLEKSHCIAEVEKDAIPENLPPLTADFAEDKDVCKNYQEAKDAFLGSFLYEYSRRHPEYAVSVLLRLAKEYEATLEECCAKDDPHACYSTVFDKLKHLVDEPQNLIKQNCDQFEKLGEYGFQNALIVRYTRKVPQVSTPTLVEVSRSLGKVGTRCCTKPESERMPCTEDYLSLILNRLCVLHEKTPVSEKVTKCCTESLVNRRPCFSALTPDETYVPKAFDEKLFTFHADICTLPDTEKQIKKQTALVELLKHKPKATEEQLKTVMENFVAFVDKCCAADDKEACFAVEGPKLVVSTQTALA

| K SV [7, 11] | k q [7, 11] | K SV ([7]; No Site marker) | k q [7, 12] | K SV ([7]; Warfarin site marker (site I)) | k q ([7]; Warfarin site marker (site I)) | apparent association constant (kapp) [8] | Molecule | Intensity of EtBr stained gDNA band (human genomic DNA (gDNA); higher concentration (200 μM)) | Competition with methylene blue for DNA binding (intercalation) (calf thymus DNA) | IC50 [1, 13] | IC50 ([2]; 96 hours) | Stability in anhydrous DMSO (UV-Vis spectral changes) [9] | further results |
| --- | --- | --- | --- | --- | --- | --- | --- | --- | --- | --- | --- | --- | --- |
| – | – | – | – | – | – | – | CC(=O)O[C@H]1C(=O)[C@@]2(C)[C@H]([C@H](OC(=O)c3ccccc3)[C@]3(O)C[C@H](OC(=O)[C@H](O)[C@@H](NC(=O)c4ccccc4)c4ccccc4)C(C)=C1C3(C)C)[C@]1(OC(C)=O)CO[C@@H]1C[C@@H]2O [Paclitaxel, paclitaxel, reference compound] | – | – | – | – | – | IC50 ([1]; Homo sapiens, MCF-12A, 96 h): 0.0162 ± 0.00108 µM; SI (selectivity index), MCF-7 [2, 10]: 6.73; IC50 ([2]; Homo sapiens, MCF7, 96 h): 0.0024 ± 0.00111 µM; IC50 [3]: 0.0024 to 0.00392 µM; SI (selectivity index), HCC70 [4, 10]: 4.12; IC50 ([4]; Homo sapiens, HCC70, 96 h): 0.00392 ± 0.00103 µM; SI (selectivity index), HeLa [5, 10]: 5.96 |
| – | – | – | – | – | – | – | CC[C@@]1(O)C(=O)OCc2c1cc1n(c2=O)Cc2cc3ccccc3nc2-1 [camptothecin, reference compound] | – | – | – | – | – | Inhibition of Topo I activity ([6]; 200 μM): failed to inhibit the enzyme |
| 9130 M⁻¹ | 9.13e+11 M⁻¹ s⁻¹ | 69500 M⁻¹ | 6.95e+12 M⁻¹ s⁻¹ | 1290 M⁻¹ | 1.29e+11 M⁻¹ s⁻¹ | 18900 M⁻¹ | cis‐Cl, trans‐P‐[RuCl2(PPh3)2(btm)] [Compound 3] | considerable dose‐dependent reduction in intensity | no effect on the ability of methylene blue to bind to the DNA | 36.5 ± 1.08 µM | 8.87 ± 1.12 µM | blue‐shifted and decreasing MLCT band at 525 nm and an emerging MLCT band at 437 nm | IC50 ([5]; read-out: HeLa IC50 and SD, 96 hours): 6.29 ± 1.1 µM; Inhibition of Topo I activity ([6]; 50 μM): complete inhibition of Topo I |
| 1360 M⁻¹ | 1.36e+11 M⁻¹ s⁻¹ | 88400 M⁻¹ | 8.84e+12 M⁻¹ s⁻¹ | 2090 M⁻¹ | 2.09e+11 M⁻¹ s⁻¹ | 90200 M⁻¹ | trans‐P‐[RuCl(PPh3)2(pmt)]Cl [Compound 1] | considerable dose‐dependent reduction in intensity | competitively bind to the calf thymus DNA in a concentration‐dependent manner | 60.1 µM | 5.2 µM | noticeable alterations in the electronic spectrum | Intensity of EtBr stained gDNA band (human genomic DNA (gDNA); lower concentration (50 μM), relative to DMSO control): decreases in the intensity of the EtBr stained gDNA; fold less cytotoxic towards HCC70 compared to MCF-7 ([4]; HCC70 versus MCF-7): more than 10 fold; IC50 ([4]; 96 hours): 75.5 µM; Inhibition of Topo I activity ([6]; 50 and 200 μM): inhibited Topo I activity |
